Test results from ChEMBL document CHEMBL2407049, “Cyclopeptide alkaloids: stereochemistry and synthesis of the precursors of discarines C and D and myrianthine A” (2013).
Activity calls are given as the source filed them.

Experiments:
[1] = tested on: Staphylococcus epidermidis; test: Antibacterial activity against Staphylococcus epidermidis ATCC 12228 assessed as growth inhibition at 50 to 1.56 ug after 24 hrs by TLC assay; assay type: functional
In short: (§1)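 Direct TLC bioautography: compound amounts from 50 to 1.56 μg applied to precoated TLC plates, overlaid with Mueller Hinton or Sabouraud agar inoculated with microorganism suspension (10⁵ cfu mL⁻¹). Plates incubated 24 h at 37 °C, then stained with aqueous 2,3,5-triphenyltetrazolium chloride (1 mg mL⁻¹). The lowest amount giving an inhibition zone was recorded; <50 μg counted active. Triplicate.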

Cryptococcus neoformans = test: Antifungal activity against Cryptococcus neoformans ATCC 28952 assessed as concentration required to inhibit fungal growth after 24 hrs by TLC assay; assay type: functional; in short: as §1
Klebsiella pneumoniae [2] = test: Antibacterial activity against Klebsiella pneumoniae ATCC 10031 assessed as concentration required to inhibit bacterial growth after 24 hrs by TLC assay; assay type: functional; in short: as §1
[3] = (§2) Antibacterial activity against Salmonella Setubal ATCC 19196 assessed as growth inhibition at 50 to 1.56 ug after 24 hrs by TLC assay; assay type: functional, Salmonella enterica subsp. enterica serovar Setubal; in short: as §1
Staphylococcus aureus [4] = test: Antibacterial activity against Staphylococcus aureus ATCC 6538p assessed as concentration required to inhibit bacterial growth after 24 hrs by TLC assay; assay type: functional; in short: as §1
[5] = tested on: Staphylococcus epidermidis; test: Antibacterial activity against Staphylococcus epidermidis ATCC 12228 assessed as concentration required to inhibit bacterial growth after 24 hrs by TLC assay; assay type: functional; in short: as §1
Candida dubliniensis = test: Antifungal activity against Candida dubliniensis SM 26 clinical isolate assessed as concentration required to inhibit fungal growth after 24 hrs by TLC assay; assay type: functional; in short: as §1
Kocuria rhizophila [6] = test: Antibacterial activity against Micrococcus luteus ATCC 9341 assessed as growth inhibition at 50 to 1.56 ug after 24 hrs by TLC assay; assay type: functional; in short: as §1
Kocuria rhizophila [7] = test: Antibacterial activity against Micrococcus luteus ATCC 9341 assessed as concentration required to inhibit bacterial growth after 24 hrs by TLC assay; assay type: functional; in short: as §1
Klebsiella pneumoniae [8] = test: Antibacterial activity against Klebsiella pneumoniae ATCC 10031 assessed as growth inhibition at 50 to 1.56 ug after 24 hrs by TLC assay; assay type: functional; in short: as §1
Escherichia coli [9] = test: Antibacterial activity against Escherichia coli ATCC 11103 assessed as concentration required to inhibit bacterial growth after 24 hrs by TLC assay; assay type: functional; in short: as §1
Escherichia coli [10] = test: Antibacterial activity against Escherichia coli ATCC 11103 assessed as growth inhibition at 50 to 1.56 ug after 24 hrs by TLC assay; assay type: functional; in short: as §1
Saccharomyces cerevisiae = test: Antifungal activity against Saccharomyces cerevisiae ATCC 2601 assessed as concentration required to inhibit fungal growth after 24 hrs by TLC assay; assay type: functional; in short: as §1
[11] = Antibacterial activity against Salmonella Setubal ATCC 19196 assessed as concentration required to inhibit bacterial growth after 24 hrs by TLC assay; assay type: functional, Salmonella enterica subsp. enterica serovar Setubal; in short: as §1
Staphylococcus aureus [12] = test: Antibacterial activity against Staphylococcus aureus ATCC 6538p assessed as growth inhibition at 50 to 1.56 ug after 24 hrs by TLC assay; assay type: functional; in short: as §1
Candida albicans = test: Antifungal activity against Candida albicans ATCC 10231 assessed as concentration required to inhibit fungal growth after 24 hrs by TLC assay; assay type: functional; in short: as §1
Candida tropicalis = test: Antifungal activity against Candida tropicalis ATCC 750 assessed as concentration required to inhibit fungal growth after 24 hrs by TLC assay; assay type: functional; in short: as §1
[13] = tested on: Salmonella enterica subsp. enterica serovar Setubal; test: as §2; assay type: functional; in short: as §1

CC[C@H](C)[C@H](NC(=O)[C@@H](NC(=O)[C@H](CC(C)C)N(C)C)[C@@H](Oc1ccc(C=O)cc1)c1ccccc1)C(=O)OC
<50 µg: Activity [1] | Activity (Cryptococcus neoformans) | Activity (Klebsiella pneumoniae [2]) | Activity [3] | Activity (Staphylococcus aureus [4]) | Activity [5] | Activity (Candida dubliniensis) | Activity (Kocuria rhizophila [6]) | Activity (Kocuria rhizophila [7]) | Activity (Klebsiella pneumoniae [8]) | Activity (Escherichia coli [9]) | Activity (Escherichia coli [10]) | Activity (Saccharomyces cerevisiae) | Activity [11] | Activity (Staphylococcus aureus [12]) | Activity (Candida albicans) | Activity (Candida tropicalis)

COC(=O)[C@H](Cc1ccccc1)NC(=O)[C@H](NC(=O)[C@H](CC(C)C)N(C)C)[C@H](Oc1ccc(C=O)cc1)c1ccccc1 (mixture of isomers)
inactive: growth inhibition (GI) [1] | growth inhibition (GI) [13] | growth inhibition (GI) (Kocuria rhizophila [6]) | growth inhibition (GI) (Klebsiella pneumoniae [8]) | growth inhibition (GI) (Escherichia coli [10]) | growth inhibition (GI) (Staphylococcus aureus [12])
<50 µg: Activity (Cryptococcus neoformans) | Activity (Klebsiella pneumoniae [2]) | Activity (Staphylococcus aureus [4]) | Activity [5] | Activity (Candida dubliniensis) | Activity (Kocuria rhizophila [7]) | Activity (Escherichia coli [9]) | Activity (Saccharomyces cerevisiae) | Activity [11] | Activity (Candida albicans) | Activity (Candida tropicalis)

CC[C@H](C)[C@H](NC(=O)[C@@H]([C@H](Oc1ccc(C=O)cc1)c1ccccc1)N1CN(C)[C@@H](CC(C)C)C1=O)C(=O)OC (mixture of isomers)
<50 µg: Activity (Cryptococcus neoformans) | Activity (Klebsiella pneumoniae [2]) | Activity (Staphylococcus aureus [4]) | Activity [5] | Activity (Candida dubliniensis) | Activity (Kocuria rhizophila [7]) | Activity (Escherichia coli [9]) | Activity (Saccharomyces cerevisiae) | Activity [11] | Activity (Candida albicans) | Activity (Candida tropicalis)

COC(=O)[C@H](Cc1ccccc1)NC(=O)[C@@H]([C@@H](O)c1ccccc1)N1CN(C)[C@@H](CC(C)C)C1=O (mixture of isomers)
3.1 µg: Activity (Escherichia coli [9])
12.5 µg: Activity [11]
<50 µg: Activity (Cryptococcus neoformans) | Activity (Staphylococcus aureus [4]) | Activity (Candida dubliniensis) | Activity (Kocuria rhizophila [7]) | Activity (Saccharomyces cerevisiae) | Activity (Candida albicans) | Activity (Candida tropicalis)
6.2 µg: Activity (Klebsiella pneumoniae [2]) | Activity [5]

CC(C)C[C@@H](C(=O)N[C@@H]1C(=O)N[C@@H](Cc2ccccc2)C(=O)N/C=C\c2ccc(cc2)O[C@H]1c1ccccc1)N(C)C
>50 µg: Activity (Cryptococcus neoformans) | Activity (Klebsiella pneumoniae [2]) | Activity (Staphylococcus aureus [4]) | Activity [5] | Activity (Candida dubliniensis) | Activity (Kocuria rhizophila [7]) | Activity (Escherichia coli [9]) | Activity (Saccharomyces cerevisiae) | Activity [11] | Activity (Candida albicans) | Activity (Candida tropicalis)

CC[C@H](C)[C@H](NC(=O)[C@@H]([C@@H](O)c1ccccc1)N1CN(C)[C@@H](CC(C)C)C1=O)C(=O)OC (mixture of isomers)
<50 µg: Activity (Cryptococcus neoformans) | Activity (Klebsiella pneumoniae [2]) | Activity (Staphylococcus aureus [4]) | Activity [5] | Activity (Candida dubliniensis) | Activity (Kocuria rhizophila [7]) | Activity (Escherichia coli [9]) | Activity (Saccharomyces cerevisiae) | Activity [11] | Activity (Candida albicans) | Activity (Candida tropicalis)

COC(=O)[C@H](CC(C)C)NC(=O)[C@@H](NC(=O)[C@H](CC(C)C)N(C)C)[C@@H](Oc1ccc(C=O)cc1)c1ccccc1 (mixture of isomers)
<50 µg: Activity (Cryptococcus neoformans) | Activity (Klebsiella pneumoniae [2]) | Activity (Staphylococcus aureus [4]) | Activity [5] | Activity (Candida dubliniensis) | Activity (Kocuria rhizophila [7]) | Activity (Escherichia coli [9]) | Activity (Saccharomyces cerevisiae) | Activity [11] | Activity (Candida albicans) | Activity (Candida tropicalis)
